We go through 3 compounds from ChEMBL document CHEMBL4602702, “Red-Emitting Dibenzodiazepinone Derivatives as Fluorescent Dualsteric Probes for the Muscarinic Acetylcholine M2 Receptor” (J Med Chem, 2020).

Usually Kd stands for a measure of binding affinity in units of concentration.

Holding throughout (format): cell-based
The target of assay [1] is T1, Muscarinic acetylcholine receptor M2 (Homo sapiens) (UniProt P08172).
T1 sequence (whole entry): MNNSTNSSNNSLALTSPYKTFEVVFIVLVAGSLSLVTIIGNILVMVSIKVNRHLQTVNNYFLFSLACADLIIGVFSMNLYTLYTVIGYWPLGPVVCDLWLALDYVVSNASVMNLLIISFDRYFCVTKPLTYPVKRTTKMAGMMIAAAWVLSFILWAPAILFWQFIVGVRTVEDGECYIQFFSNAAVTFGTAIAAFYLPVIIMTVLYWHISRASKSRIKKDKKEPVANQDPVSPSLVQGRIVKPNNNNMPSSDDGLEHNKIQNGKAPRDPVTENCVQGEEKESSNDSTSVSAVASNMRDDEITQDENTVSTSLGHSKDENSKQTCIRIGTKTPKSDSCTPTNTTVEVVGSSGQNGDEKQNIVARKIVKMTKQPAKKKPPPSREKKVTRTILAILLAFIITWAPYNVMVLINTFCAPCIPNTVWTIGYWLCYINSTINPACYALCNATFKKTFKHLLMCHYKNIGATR
Put plainly: Binding affinity to human muscarinic M2 receptor expressed in CHO-K9 cells assessed as dissociation rate constant at 22 +/- 1 degree C preincubated for 110 mins followed by atropine addition by flow cytometric saturation binding study. In short, it runs like this:
(§1)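 Dissociation followed by flow cytometry at 22 °C over 9 h. koff from three-parameter incomplete monophasic decline fit; three or four experiments in duplicate.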
(A flow cytometer gives signals particle by particle.)

In assay [2] the target is T2, Muscarinic acetylcholine receptor M4 (Homo sapiens, UniProt P08173).
T2 sequence (P08173 whole entry): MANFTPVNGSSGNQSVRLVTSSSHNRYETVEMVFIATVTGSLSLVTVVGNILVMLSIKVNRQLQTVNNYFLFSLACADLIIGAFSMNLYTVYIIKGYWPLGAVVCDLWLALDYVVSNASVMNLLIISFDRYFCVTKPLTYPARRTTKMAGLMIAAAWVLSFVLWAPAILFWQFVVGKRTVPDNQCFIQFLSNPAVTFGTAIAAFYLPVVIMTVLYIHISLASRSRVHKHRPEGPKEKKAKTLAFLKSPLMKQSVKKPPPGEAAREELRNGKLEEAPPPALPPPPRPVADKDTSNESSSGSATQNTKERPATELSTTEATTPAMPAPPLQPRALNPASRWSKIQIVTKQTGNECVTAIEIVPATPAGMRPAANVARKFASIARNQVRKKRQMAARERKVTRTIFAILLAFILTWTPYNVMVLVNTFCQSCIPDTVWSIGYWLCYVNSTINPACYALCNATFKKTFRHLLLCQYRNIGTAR
Put plainly: Binding affinity to human muscarinic M4 receptor expressed in […] cells incubated in dark at 22 degree C for 2 hrs by FACSCalibur flow cytometric saturation binding study.

The target of assay [3] is T1, Muscarinic acetylcholine receptor M2 (Homo sapiens). Put plainly: Binding affinity to human muscarinic M2 receptor expressed in CHO-K9 cells assessed as dissociation rate constant at 22 +/- 1 degree C preincubated for 120 mins followed by atropine addition by flow cytometric saturation binding study. An outline of the steps: as §1

SMILES strings stand for the structures.

Take `CC1(C)C(/C=C/C=C/C=C2/N(CCCCCC(=O)NCc3cc(C(=O)NCCNC(=O)CCc4cn(CCCCC5CCN(CC(=O)N6c7ccccc7NC(=O)c7ccccc76)CC5)cn4)cc(C(=O)NCCNC(=O)CCc4cn(CCCCC5CCN(CC(=O)N6c7ccccc7NC(=O)c7ccccc76)CC5)cn4)c3)c3ccc(S(=O)(=O)O)cc3C2(C)C)=[N+](CCCCS(=O)(=O)[O-])c2ccccc21.O=C(O)C(F)(F)F.O=C(O)C(F)(F)F.O=C(O)C(F)(F)F`: the K in assay [1] stood at 0.0031 min⁻¹.

Regarding `CC1(C)C(/C=C/C=C/C=C2/N(CCCCCC(=O)NCCN3CCN(CCCCC4CCN(CC(=O)N5c6ccccc6NC(=O)c6ccccc65)CC4)CC3)c3ccc(S(=O)(=O)O)cc3C2(C)C)=[N+](CCCCS(=O)(=O)[O-])c2ccccc21.O=C(O)C(F)(F)F.O=C(O)C(F)(F)F`, the Kd in assay [2] is 9.55 nM.

For the compound `CC1(C)C(/C=C/C=C/C=C2/N(CCCCCC(=O)NCCNC(=O)CCc3cn(CCCCC4CCN(CC(=O)N5c6ccccc6NC(=O)c6ccccc65)CC4)cn3)c3ccc(S(=O)(=O)O)cc3C2(C)C)=[N+](CCCCS(=O)(=O)[O-])c2ccccc21.O=C(O)C(F)(F)F`, in assay [3], the K was determined as 0.0069 min⁻¹.
